Source: ChEMBL document CHEMBL1147668, “New 2-alkylidene 1alpha,25-dihydroxy-19-norvitamin D3 analogues of high intestinal activity: synthesis and biological evaluation of 2-(3'-alkoxypropylidene) and 2-(3'-hydroxypropylidene) derivatives” (J Med Chem, 2006)
Where “and” joins values, the source holds several entries; their conditions need not be identical. Equal entries are not always repeated. Calls of active or inactive are those of the source. The calls are words filed in the database; no cut-off is given here.

Experiments:
[1] = target: T1, Vitamin D3 receptor (Rattus norvegicus) (UniProt P13053); assay: Induction of vitamin D mediated transactivation in rat ROS17/2.8 cell luciferase assay; assay type: functional
T1 sequence (whole entry): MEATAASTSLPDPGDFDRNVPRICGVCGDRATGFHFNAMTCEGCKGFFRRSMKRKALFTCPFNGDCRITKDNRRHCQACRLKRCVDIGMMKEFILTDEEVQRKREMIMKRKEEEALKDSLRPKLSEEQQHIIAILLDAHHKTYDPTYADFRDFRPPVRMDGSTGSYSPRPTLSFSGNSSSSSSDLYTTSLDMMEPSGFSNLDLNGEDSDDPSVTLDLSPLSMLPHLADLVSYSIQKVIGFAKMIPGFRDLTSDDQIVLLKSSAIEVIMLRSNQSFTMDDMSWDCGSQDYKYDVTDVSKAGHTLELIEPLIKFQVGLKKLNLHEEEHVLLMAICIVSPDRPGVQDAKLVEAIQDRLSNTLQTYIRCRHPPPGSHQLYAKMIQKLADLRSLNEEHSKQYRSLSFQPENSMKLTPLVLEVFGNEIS
Method in brief: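 ROS 17/2.8 cells stably carrying a 24-hydroxylase promoter-luciferase reporter were dosed over a concentration range. Luciferase was measured by luminometer 16 h later.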

Rattus norvegicus [2] = assay: Calcium mobilization in vitamin D deficient ip dosed Sprague-Dawley rat bone; assay type: functional, organism-based
Method in brief: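 Rats depleted of vitamin D and kept on 0.02% Ca diet; four consecutive daily ip doses in 0.1 mL 1,2-propanediol/ethanol (95:5). Serum drawn 24 h after last dose; calcium by atomic absorption with 0.1% lanthanum chloride; rise in serum calcium taken as bone calcium mobilization.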

Rattus norvegicus [3] = assay: Calcium mobilization in vitamin D deficient ip dosed Sprague-Dawley rat
[4] = target: T2, Vitamin D3 receptor (Homo sapiens) (UniProt P11473); assay: Induction of differentiation of human HL60 promyelocytes to monocytes; assay type: functional
T2 sequence (whole entry): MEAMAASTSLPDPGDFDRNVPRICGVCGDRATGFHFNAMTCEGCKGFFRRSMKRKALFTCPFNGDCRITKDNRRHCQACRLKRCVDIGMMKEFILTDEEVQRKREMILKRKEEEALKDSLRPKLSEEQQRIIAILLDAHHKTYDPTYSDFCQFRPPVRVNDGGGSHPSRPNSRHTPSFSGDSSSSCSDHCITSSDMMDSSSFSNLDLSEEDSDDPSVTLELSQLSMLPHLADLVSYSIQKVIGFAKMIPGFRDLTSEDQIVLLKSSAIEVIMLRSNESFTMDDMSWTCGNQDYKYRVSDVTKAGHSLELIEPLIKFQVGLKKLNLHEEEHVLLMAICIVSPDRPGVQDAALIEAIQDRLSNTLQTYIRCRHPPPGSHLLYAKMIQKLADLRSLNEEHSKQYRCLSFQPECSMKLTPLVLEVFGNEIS

Mus musculus = assay: Increase of calcium level in po dosed CD1 mouse serum; assay type: functional, organism-based
Method in brief: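 Female CD-1 mice, 6-7 weeks, on 0.47% Ca diet, acclimated 5-7 days. Single gastric gavage dose formulated in Neobee oil with 5% ethanol at 4 mL/kg. Serum calcium measured by atomic absorption at several timepoints after dosing, including day 3.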

Row | SMILES | ED50 [1] [nM] | Activity (Rattus norvegicus [2]) | Activity (Rattus norvegicus [3]) | ED50 [4] | Activity (Mus musculus)
1 | C[C@@H](CCCC(C)(C)O)C1CCC2/C(=C/C=C3C[C@@H](O)C(=CCCO)[C@H](O)C3)CCC[C@@]21C (stereo partly drawn) | 0.0065 | Active | Active | – | –
2 | COCOCCC=C1[C@H](O)CC(=C/C=C2\CCC[C@@]3(C)C2CCC3[C@H](C)CCCC(C)(C)O)C[C@H]1O (stereo partly drawn) | 3.8 | Active | Active | 4.7 nM | Active
3 | C[C@H](CCCC(C)(C)O)C1CCC2/C(=C/C=C3C[C@@H](O)C(=CCCO)[C@H](O)C3)CCC[C@@]21C (stereo partly drawn) | 0.042 | Active | Active | 3 nM and 1.3 nM | Active
